Experimental data of several laboratories.
Compare with care: the assays were run in different laboratories.

SMILES | tested on | assay | test system | conditions | quantity | result
O=C(O)c1cn(C2CC2)c2cc(N3CCNCC3)c(F)cc2c1=O | Mycobacterium kansasii | microbial growth, broth dilution | DSM44162 | 7 days | MIC | 1 µg/mL
Cc1nc(N(Cc2ccccc2)c2ccc3c(c2)/C(=C/c2ccccc2)C(=O)N3Cc2ccccc2)c2ccccc2n1 (mixture of isomers) | B16 | cell growth or viability, MTT |  |  | IC50 | 200 nM
O=C(O)c1cn(C2CC2)c2cc(N3CCNCC3)c(F)cc2c1=O | Acinetobacter baumannii | microbial growth, broth dilution | ATCC19606 |  | MIC | 2 µM
C=CC(=O)NC1CCN(c2ncc3ncnc(Nc4ccc(Oc5ccc6c(c5)ncn6C)c(C)c4)c3n2)CC1 | Capan-2 | cell growth or viability |  |  | EC50 | 36.1 nM
Cl.N[C@H]1CCN(c2cc(C(=O)NCC(=O)O)ccc2NC(=O)c2cc(Br)c(Br)[nH]2)C1 | Acinetobacter baumannii | microbial growth, broth dilution | ATCC19606 |  | MIC | > 32 µg/mL
O=C(O)c1cn(C2CC2)c2cc(N3CCNCC3)c(F)cc2c1=O | Acinetobacter baumannii | microbial growth | ATCC19606 |  | MIC | 8 µM
COc1cc2ncnc(Nc3ccc4c(c3)/C(=C/c3ccccc3)C(=O)N4C)c2cc1OC | B16 | cell growth or viability, MTT |  |  | IC50 | 1530 nM
Cc1[nH]c(C(=O)Nc2ccc(C(=O)NCc3n[nH]c(=O)o3)cc2N2CCNCC2)c(Cl)c1Cl.Cl | Acinetobacter baumannii | microbial growth, broth dilution | ATCC19606 |  | MIC | > 32 µg/mL
NNC(=O)c1ccncc1 | Mycobacterium kansasii | microbial growth, broth dilution | DSM44162 | 7 days | MIC | 4 µg/mL
Cc1nc(Nc2ccc3c(c2)C(C)(C)C(=O)N3C)c2ccccc2n1 | B16 | cell growth or viability, MTT |  |  | IC50 | 14000 nM
